# Hits are enriched below; roughly 3.7% of the tested compounds scored in any of these assays.
# Kir21 inh – inhibitors of mouse Kir2.1 inward-rectifier potassium channel. P35561. HEK293-Kir2.1, FluxOR thallium flux fluorescence; stronger effect = lower value. B-score at 10 µM. 310,000 compounds, 0.85% hits. AID 1672;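 active = fluorescence ratio B-score at or below minus 3 SD of library scores, with starting-brightness B-score within 2 SD, cut at about -4.2 in these data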;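 also: channel flux triggered by added potassium and thallium sulfate stimulus; B-score of peak minus minimum fluorescence over baseline after thallium stimulus; more negative B-score means stronger Kir2.1 block with less thallium influx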
# hERG protect – shields human hERG channel from block by proarrhythmic agents; AID 1511; activation (rescue from dofetilide block), less the hit threshold, % at 10 µM; CHO-hERG, FluxOR thallium flux, dofetilide IC70 present; Q12809; 310,000 compounds, 0.51% hits;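 active = activation above the mean of controls blocked by dofetilide plus 5 SD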;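 also: thallium influx through hERG after potassium depolarization seen as dye fluorescence rise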
# KCNK9 block – human KCNK9 channel inhibition; Q9NPC2; HEK293 KCNK9, FluxOR thallium flux fluorescence; stronger effect = lower value; B-score at 10 µM; 310,000 compounds, 1.2% hits; AID 488922;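 active = ratio B-score over 3 SD below the library mean, with starting fluorescence within 5 SD of its mean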;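 also: negative B-score means less thallium flux so channel inhibition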
# Target sequence (Q9NPC2 whole entry, looked up): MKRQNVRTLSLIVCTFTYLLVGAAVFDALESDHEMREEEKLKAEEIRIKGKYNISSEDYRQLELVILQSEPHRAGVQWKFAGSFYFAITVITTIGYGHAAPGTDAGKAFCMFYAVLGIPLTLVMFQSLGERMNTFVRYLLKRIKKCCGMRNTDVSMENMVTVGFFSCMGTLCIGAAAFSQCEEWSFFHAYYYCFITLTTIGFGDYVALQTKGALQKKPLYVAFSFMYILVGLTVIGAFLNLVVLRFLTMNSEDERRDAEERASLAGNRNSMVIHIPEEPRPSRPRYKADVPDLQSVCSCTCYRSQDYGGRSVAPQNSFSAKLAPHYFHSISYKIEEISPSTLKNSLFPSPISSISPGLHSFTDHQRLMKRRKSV
# KCNK3 block – human KCNK3 channel inhibition, primary screen. B-score at 10 µM. CHO-KCNK3 thallium flux, FluxOR fluorescence; stronger effect = lower value. AID 602410. 340,000 compounds, 0.84% hits;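 active = B-score under library mean minus 4 SD, starting fluorescence ratio at most library mean plus 5 SD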;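 also: more negative B-score means stronger inhibition of thallium flux through KCNK3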
# KCNQ1 block – blocks the human KCNQ1 potassium channel; B-score at 10 µM; P51787; CHO-K1 KCNQ1, FluxOR thallium flux fluorescence; stronger effect = higher value; 310,000 compounds, 1.3% hits;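 active = compounds whose thallium flux B-score, printed positive for inhibition, exceeds three library SD while starting fluorescence stays within three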;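 also: channel opened by potassium depolarization with thallium stimulus after 20 min compound exposure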
# KCNQ1 pot – potentiates or activates the human KCNQ1 potassium channel; P51787; CHO-K1 KCNQ1, thallium flux FluxOR fluorescence; stronger effect = higher value; B-score at 10 µM; 310,000 compounds, 0.35% hits; AID 2648;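 active = fluorescence ratio B-score, a plate-corrected score, at least three library SD, with initial intensity B-score within 5 SD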
#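 Test system: CHO-K1 cells stably expressing KCNQ1 / Medium: assay buffer / Also added: depolarizing K+/Tl+ stimulus, K2SO4 and Tl2SO4 each 12.5 mM in 5x stock / Incubation: 90 min dye loading and 20 min compound exposure, both at room temperature / Signal: thallium influx via FluxOR fluorescence, kinetic imaging / Evaluation: B score of baseline-normalized fluorescence ratio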
# KCNK3 inh conf – human KCNK3 channel inhibition, confirmation assay; shares compounds with KCNK3 block; CHO-KCNK3 thallium flux, FluxOR fluorescence; 0% buffer, 100% carvedilol maximal block; ratio percent of control, % at 10 µM; 2,400 compounds, 99% hits; AID 651638;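 active = ratio percent of control, averaged over triplicates, above buffer control mean plus 5 SD, cut at about 64% in these data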;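 also: ratio is the fluorescence rise from min to max over baseline after thallium stimulus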
# KCNK3 noninduced – counter-screen for KCNK3 inhibitors: effect in non-induced cells. shares compounds with KCNK3 block. non-induced KCNK3 parental cells, FluxOR thallium flux; stronger effect = lower value. thallium flux ratio (lower = more inhibition) at 10 µM. 2,400 compounds, 40% hits. AID 651747;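 active = thallium flux ratio, averaged over three wells, more than 5 SD below the buffer control mean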;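 also: host cells are CHO cells without KCNK3 induction; ratio is peak minus trough fluorescence over baseline then normalized to buffer controls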
# * = called active by the depositor; i = inactive; . = not tested or not shown.
SMILES,Kir21 inh,hERG protect,KCNK9 block,KCNK3 block,KCNQ1 block,KCNQ1 pot,KCNK3 inh conf,KCNK3 noninduced
Cc1ccc(C)c(N2CCN(S(=O)(=O)c3ccc4c(c3)NC(=O)CS4)CC2)c1,-0.87,-1,i,-9.4*,i,i,85*,i
Cc1ccc(C2=NS(=O)(=O)N(C)C(C(=O)Nc3ccc4c(c3)OCO4)=C2)cc1,-0.24,-10,-6.7*,-10*,i,i,122*,0.14*
COc1ccc(CCN(Cc2nc(-c3ccccc3)no2)Cc2nc(-c3ccccc3)no2)cc1OC,0.61,-7,i,-9.2*,i,i,92*,i
CC1(C)CC(=O)C=C(Nc2ccc(Cl)c(Br)c2)C1,-0.18,-4,i,-10*,i,i,114*,0.15*
CC1=NN(C(=O)CSCc2ccccc2)C(O)(c2ccc(F)cc2)C1 (stereo not given),-1.2,-5,-6.9*,-9.2*,i,i,95*,i
COc1ccc(-n2c(C)cc(/C=N/Nc3nnc(C)n3N)c2C)cc1,0.32,-11,i,i,i,i,.,.
COC(=O)C1=C(C)N=C2SC(C)C(=O)N2C1c1ccc(C(=O)OC)cc1 (stereo not given),-0.93,0,i,-8.7*,i,i,106*,i
O=C(O)c1cccc(N2C(=O)c3cc([N+](=O)[O-])cc4cc([N+](=O)[O-])cc(c34)C2=O)c1,-0.38,-5,i,i,i,i,.,.
COc1ccc(-n2nnnc2SCC(=O)Nc2ccc(OC)cc2OC)cc1,-0.26,-4,i,i,i,i,.,.
CC1CN(C(=O)CCNC(=O)c2ccc(Cl)cc2)CC(C)O1 (stereo not given),-0.23,-10,i,i,i,i,.,.
O=C(c1cc(F)ccc1F)C1CCCN(Cc2cccn2-c2ccccn2)C1 (stereo not given),-0.53,-17,i,i,i,i,.,.
CC(C)(C)c1ccc(Cn2nnc3c(=O)[nH]c(C4CCN(C(=O)c5ccco5)CC4)nc32)cc1,1.3,-5,i,-8.9*,i,i,122*,0.15*
Cc1cc(=O)[nH]c(SCC(=O)N2CCC(Cc3ccccc3)CC2)n1,1.6,-5,i,i,i,i,.,.
COc1ccc2nc(C3CCCCC3)c3c(c2c1)CCC3,-0.38,-6,i,i,i,i,.,.
Cc1cc(SCC(N)=O)nc(SCC(=O)c2ccccc2)n1,0.01,2,i,i,i,i,.,.
Cc1cccc(NC(=O)c2ccc(N(C)C3CCCCC3)c([N+](=O)[O-])c2)n1,-1.7,-12,i,-11*,i,i,128*,0.12*
COc1ccc(Br)cc1CNC(=O)CN1C(=O)C(c2ccccc2)Oc2cccnc21 (stereo not given),-0.55,-10,i,-10*,i,i,95*,i
O=C(NCc1ccncc1)C(=O)N/N=C/c1ccc(OCc2ccccc2)cc1,1.1,-9,i,i,i,i,.,.
O=C(Nc1cccc(-c2nnc(-c3ccccc3)o2)c1)C1CC1,-0.45,-16,i,-9.8*,i,i,112*,i
CN(C(=O)c1ccoc1)c1ccc2ccccc2c1,2.2,-8,i,-10*,i,i,55*,i
O=C(COC(=O)c1c(F)cccc1Cl)NCC1CCCCC1,.,.,.,i,.,.,.,.
CCCCN1C(=O)/C(=C2/Sc3ccc(OC)cc3N2CC)SC1=S,0.42,-1,i,i,i,i,.,.
COc1ccc(Cn2nnnc2C(CC(C)C)N2CCN(c3ccccc3)CC2)cc1 (stereo not given),1.5,-11,i,-9*,i,i,100*,i
COCCn1c(/C=C/c2ccccc2)nc2ccccc21,0,-9,i,-8.8*,i,i,83*,i
O=C(NC1CCCCCC1)c1c2c(nc3ccccc13)CCN(Cc1ccccc1)C2,-0.23,-11,i,i,i,i,.,.
SMILES,Kir21 inh,hERG protect,KCNK9 block,KCNK3 block,KCNQ1 block,KCNQ1 pot,KCNK3 inh conf,KCNK3 noninduced
Cc1ccc(S(=O)(=O)N2CCCN(C(=O)c3ccc(-n4nccc4C)cc3)CC2)cc1,.,.,.,i,.,.,.,.
CCCCC(Sc1nc(C)c(Cc2ccccc2)c(=O)[nH]1)C(=O)O (stereo not given),0.85,-5,i,-9*,i,i,0,i
CC1CN(S(=O)(=O)c2cc(C(=O)N(CCc3ccccc3)Cc3ccccc3)ccc2Cl)CC(C)O1 (stereo not given),0.72,-16,i,-8.7*,i,i,85*,i
COc1ccc(OC)c(-c2oc3ccccc3c(=O)c2O)c1,0.64,-8,i,i,i,i,.,.
Cc1sc2ncnc(N3CCC(C(=O)Nc4nc(-c5cccs5)cs4)CC3)c2c1C,0.57,-18,i,-8.9*,i,i,94*,i
O=C(c1cc(-c2cccc(O)c2)on1)N1CCCCCC1,0.98,-2,i,-11*,i,i,68*,i
Cc1cccc(NS(=O)(=O)c2cc(C(=O)NCCC3=CCCCC3)ccc2Cl)c1,0.04,-6,i,-12*,i,i,118*,0.15*
O=C(Cn1cccc1C(=O)c1ccccc1)NCCCc1ccccc1,-1.3,-7,i,i,i,i,.,.
O=C(c1ccc2ccccc2c1)N1CCN(S(=O)(=O)/C=C/c2ccccc2)CC1,-0.28,-10,i,-9.1*,i,i,96*,i
CC(C)n1c(SCC(=O)N2c3ccccc3Sc3ccccc32)nc2c1c(=O)n(C)c(=O)n2C,0.93,-8,i,-11*,i,i,98*,i
Cc1cccc(NC(=O)CSCC(=O)Nc2ccccc2N2CCCC2)c1,-4.3*,-14,i,-9.6*,i,i,87*,i
c1ccc(COCCN2CCN(CCOCc3ccccc3)CC2)cc1,1.9,-9,i,i,i,i,.,.
CCSc1nc(-c2ccc(OC)cc2)ccc1C#N,0.81,-8,i,-8.8*,i,i,113*,i
